These results are taken from ChEMBL document CHEMBL1764975, “A new DNA gyrase inhibitor subclass of the cyclothialidine family based on a bicyclic dilactam-lactone scaffold. Synthesis and antibacterial properties” (J Med Chem, 2011).

Values after ≈ are worked out from the molar mass of the structure shown.

Experiment [1] relates to Escherichia coli. As to the kind of experiment: Inhibition of Escherichia coli DNA gyrase A2B2 complex after 30 mins by supercoiling assay.
Experiment [2] has as its system Staphylococcus aureus. As to the kind of experiment: Antimicrobial activity against Staphylococcus aureus Smith infected in iv dosed septicaemia Swiss albino mouse model after 4 days. Type of experiment: functional. To be noted: 96 h. An outline of the steps: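 Septicaemia model in mice infected with S. aureus Smith, compound given iv. In experiments with 0-1 survivors among 5-10 control mice, ED₅₀ (mg/kg) taken as lowest dose giving 3-5 survivors out of 5 infected mice.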

Experiment [3] deals with Staphylococcus aureus. The experiment is described as follows: (§1) Antimicrobial activity against Staphylococcus aureus Smith after 18 hrs by agar dilution method. Type of experiment: functional. An outline of the steps: (§2)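 Agar dilution on Mueller-Hinton medium, inoculum 10⁴ CFU/spot; MIC is the minimum inhibitory concentration against the named strain.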
The next experiment concerns Streptococcus pyogenes. As to the kind of experiment: Antimicrobial activity against Streptococcus pyogenes b15 after 18 hrs by agar dilution method. The class given is functional. To be noted: b15, 18 h. An outline of the steps:
as §2
On the technique in general: In agar dilution, organisms are placed on agar that contains the substance at set levels.

In experiment [4] the test system is Staphylococcus epidermidis. The experiment is described as follows: Antimicrobial activity against Staphylococcus epidermidis 16/2 after 18 hrs by agar dilution method. The class given is functional. The note with it: 16/2, 18 h. An outline of the steps: as §2
The subject of experiment [5] is Escherichia coli. The experiment is described as follows: Antimicrobial activity against Escherichia coli 25922 after 18 hrs by agar dilution method. The class given is functional. The note with it: Escherichia coli, 25922, 18 h. In short, it runs like this: as §2
Another experiment relates to Enterococcus faecalis. The experiment is described as follows: Antimicrobial activity against Enterococcus faecalis 6 after 18 hrs by agar dilution method. The note with it: Enterococcus faecalis, 6, 18 h.
For experiment [6], the system named is Stenotrophomonas maltophilia. As to the kind of experiment: Antimicrobial activity against Xanthomonas maltophilia IAC 739 after 18 hrs by agar dilution method. Type of experiment: functional. To be noted: IAC 739, 18 h. An outline of the steps: as §2
Experiment [7] relates to Staphylococcus aureus. The experiment is described as §1. Type of experiment: functional. In short, it runs like this:
as §2
The source holds these as a separate data set.

For experiment [8], the system named is Staphylococcus aureus. As to the kind of experiment: Antimicrobial activity against Staphylococcus aureus ATCC 25923 after 18 hrs by agar dilution method. Type of experiment: functional. The note with it: ATCC 25923, 18 h. In short, it runs like this:
as §2

The molecule `COc1cc(O)c2c(c1Br)C(=O)OCC(=O)NCC(=O)N[C@H](c1nc(C3CC3)no1)CSC2` displayed an MNEC with Escherichia coli [1] of 0.02 µg/mL. Further, in the experiment on Staphylococcus aureus [2], the ED50 (as a rule, the dose that gives a 50% effect, or the effect in half of the subjects) is 6 mg/kg. Further, 2 µg/mL (≈ 3.69 µM) was the least that counted as inhibitory against Staphylococcus aureus [3] (MIC).

In turn, `COc1cc(O)c2c(c1Br)C(=O)OCC(=O)NCC(=O)N[C@H](c1nc(CN)no1)CSC2.Cl` displayed an MNEC with Escherichia coli [1] of 0.1 µg/mL. Further, 32 µg/mL was the least that counted as inhibitory against Staphylococcus aureus [3] (MIC).

In the experiment with Escherichia coli [1], `COc1cc(O)c2c(c1Br)C(=O)OCCN(C(=O)[C@@H](N)CC(C)C)CC(=O)N[C@H](c1nc(C)no1)CSC2.Cl` had an MNEC of 0.1 µg/mL. Further, the MIC (as a rule, the least concentration at which growth counts as inhibited) against Staphylococcus aureus [3] came to 16 µg/mL.

For the molecule `CO[C@@H]1[C@@H](OC(N)=O)[C@@H](O)[C@H](Oc2ccc3c(O)c(NC(=O)c4ccc(O)c(CC=C(C)C)c4)c(=O)oc3c2C)OC1(C)C` [NOVOBIOCIN], the MIC is 1 µg/mL (≈ 1.63 µM) against Streptococcus pyogenes; 0.25 µg/mL (≈ 0.408 µM) in [4]; greater than 64 µg/mL in the experiment with Escherichia coli [5]; 4 µg/mL (≈ 6.53 µM) in the experiment with Enterococcus faecalis; greater than 64 µg/mL in experiment [6]; 0.12 µg/mL (≈ 0.196 µM) in the experiment with Staphylococcus aureus [7]. The molecule further showed an MIC against Staphylococcus aureus [8] of 0.25 µg/mL (≈ 0.408 µM). In the experiment on Staphylococcus aureus [2], this molecule returned an ED50 of 3 mg/kg.

`COc1cc(O)c2c(c1C)C(=O)OC[C@H](CO)CCC(=S)N[C@H](c1nc(C)no1)CSC2`: the MNEC in the experiment on Escherichia coli [1] came out at 0.002 µg/mL. In the experiment on Staphylococcus aureus [2], it took a dose of 12.5 mg/kg to reach the 50% effect level (ED50). For the same molecule, in the experiment with Staphylococcus aureus [3], inhibition of growth (MIC) required 0.5 µg/mL (≈ 1.04 µM).

With `COc1cc(O)c2c(c1Br)C(=O)OCCN(C(=O)[C@H](C)N)CC(=O)N[C@H](c1nc(C)no1)CSC2.Cl`, in the experiment with Escherichia coli [1], the MNEC stood at 0.1 µg/mL. The molecule further returned an MIC in the experiment on Staphylococcus aureus [3] greater than 64 µg/mL.

`COc1cc(O)c2c(c1Br)C(=O)OCC(=O)NCC(=S)N[C@H](c1nc(CNC(C)C)no1)CSC2.Cl` displayed an MNEC with Escherichia coli [1] of 0.02 µg/mL. Further, the MIC is 0.25 µg/mL against Streptococcus pyogenes; less than 0.12 µg/mL in [4]; greater than 64 µg/mL in the experiment with Escherichia coli [5]; 0.25 µg/mL in the experiment with Enterococcus faecalis; 16 µg/mL in experiment [6]; 0.5 µg/mL against Staphylococcus aureus [7]. In addition, the figures for the minimum inhibitory concentration (MIC) in the experiment on Staphylococcus aureus [8] and in the experiment with Staphylococcus aureus [3] were 1 µg/mL and 0.5 µg/mL, respectively. This molecule also came in with an ED50 with Staphylococcus aureus [2] of 12 mg/kg.

Consider `COc1cc(O)c2c(c1Br)C(=O)OCC(=O)N(C)CC(=S)N[C@H](c1nc(C)no1)CSC2`, for which the MNEC with Escherichia coli [1] stood at 0.05 µg/mL. Also, the MIC against Staphylococcus aureus [3] was determined as 0.5 µg/mL (≈ 0.917 µM).

In the experiment with Escherichia coli [1], `COc1cc(O)c2c(c1Br)C(=O)O[C@H](C)C(=O)NCC(=O)N[C@H](c1nc(C)no1)CSC2` returned an MNEC of 0.05 µg/mL. In the experiment with Staphylococcus aureus [2], this molecule gave an ED50 greater than 12.5 mg/kg. In the experiment with Staphylococcus aureus [3], this molecule returned an MIC of 2 µg/mL (≈ 3.78 µM).

For `COC(=O)[C@@H]1CSCc2c(O)cc(OC)c(C)c2C(=O)OCCCC/C(S)=N/1`, the MNEC in the experiment with Escherichia coli [1] worked out at 0.01 µg/mL.

Molecule `COc1cc(O)c2c(c1Br)C(=O)OCCN(C)CC(=O)N[C@H](c1nc(C)no1)CSC2.Cl` registered an MNEC with Escherichia coli [1] of 0.05 µg/mL. In the experiment with Staphylococcus aureus [2], this molecule came in with an ED50 greater than 25 mg/kg. This molecule displayed an MIC with Staphylococcus aureus [3] of 1 µg/mL.

In turn, `COc1cc(O)c2c(c1Br)C(=O)O[C@H](c1ccccc1)C(=O)NCC(=S)N[C@H](c1nc(C)no1)CSC2` showed an MNEC in the experiment with Escherichia coli [1] of 1 µg/mL. In the experiment with Staphylococcus aureus [2], this molecule had an ED50 greater than 25 mg/kg. Further, 0.5 µg/mL (≈ 0.823 µM) was the least that counted as inhibitory in the experiment on Staphylococcus aureus [3] (MIC).

In turn, `COc1cc(O)c2c(c1C)C(=O)O[C@H](CO)CCCC(=S)N[C@H](c1nc(CN)no1)CSC2` registered an MNEC in the experiment on Escherichia coli [1] of 0.005 µg/mL. The MIC in the experiment on Staphylococcus aureus [3] was 32 µg/mL (≈ 64.4 µM).

Turning to `COc1cc(O)c2c(c1C)C(=O)OC[C@H](CO)CCC(=O)N[C@H](c1nc(C)no1)CSC2`, in the experiment on Escherichia coli [1], the MNEC stood at 0.005 µg/mL. The same molecule yielded an MIC against Staphylococcus aureus [3] of 8 µg/mL (≈ 17.2 µM).

In the experiment with Escherichia coli [1], `COc1cc(O)c2c(c1Br)C(=O)OCCN(C(=O)C(C)(C)C)CC(=O)N[C@H](c1nc(C)no1)CSC2` had an MNEC of 0.05 µg/mL. Further, the ED50 with Staphylococcus aureus [2] was greater than 12 mg/kg. In the experiment on Staphylococcus aureus [3], the lowest concentration to inhibit growth (MIC) was 0.5 µg/mL (≈ 0.854 µM).

With `COc1cc(O)c2c(c1C)C(=O)OC[C@@H](CO)CCC(=S)N[C@H](c1nc(C)no1)CSC2`, the MNEC in the experiment on Escherichia coli [1] was 0.05 µg/mL. The molecule also showed an ED50 in the experiment on Staphylococcus aureus [2] greater than 25 mg/kg. Further, the MIC in the experiment on Staphylococcus aureus [3] was 1 µg/mL (≈ 2.08 µM).

Consider `COc1cc(O)c2c(c1Cl)C(=O)OCCCCC(=S)N[C@H](c1nc(C)no1)CSC2`, for which the MNEC in the experiment on Escherichia coli [1] turned out to be 0.002 µg/mL. Further, the MIC against Staphylococcus aureus [3] was determined as 0.25 µg/mL (≈ 0.53 µM).

In the experiment with Escherichia coli [1], `COc1cc(O)c2c(c1Br)C(=O)O[C@H](c1ccccc1)C(=O)NCC(=O)N[C@H](c1nc(C)no1)CSC2` displayed an MNEC of 0.2 µg/mL. This molecule displayed an MIC against Staphylococcus aureus [3] greater than 64 µg/mL.

Molecule `COc1cc(O)c2c(c1Br)C(=O)OCCN(S(C)(=O)=O)CC(=O)N[C@H](c1nc(C)no1)CSC2` displayed an MNEC in the experiment on Escherichia coli [1] of 0.1 µg/mL. In addition, inhibition of growth against Staphylococcus aureus [3] (MIC) required 64 µg/mL (≈ 110 µM).

`COc1cc(O)c2c(c1Br)C(=O)OCC(=O)NCC(=S)N[C@H](c1nc(CN)no1)CSC2.Cl` came in with an MNEC in the experiment with Escherichia coli [1] of 0.05 µg/mL. The molecule further returned an ED50 with Staphylococcus aureus [2] greater than 12 mg/kg. Also, the MIC against Staphylococcus aureus [3] was 1 µg/mL.

For `COc1cc(O)c2c(c1C)C(=O)O[C@H](CO)CCCC(=S)N[C@H](c1nc(CO)no1)CSC2`, in the experiment on Escherichia coli [1], the MNEC was found to be 0.01 µg/mL. The same molecule displayed an MIC against Staphylococcus aureus [3] of 10 µg/mL (≈ 20.1 µM).
